Measured values taken from ChEMBL document CHEMBL1121923, “N2- and C-7 substituted actinomycin D analogues: synthesis, DNA-binding affinity, and biochemical and biological properties. Structure-activity relationship” (J Med Chem, 1981).
In brackets after ≈: the same amount, converted by molar mass.

Columns and labels:
CCRF-CEM = assay: In vitro antitumor activity against human lymphoblastic leukemia cells.; assay type: functional; details: read-out: ID50 (the source's name)
Method in brief: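 Human lymphoblastic leukemia CCRF-CEM cells grown in suspension culture; growth inhibition in vitro; ID50 (ng/mL) reported as the 50% inhibitory dose.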

P388 [1] = assay: Percent of increased life span of P388 cells implanted CDF1 male mice; assay type: functional, Mus musculus
Method in brief: (§1)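 CDF1 male mice, groups of seven, given 10^6 P388 cells ip on day 0; drug ip in 5% DMSO–saline on days 1, 5 and 9; controls received vehicle; range of doses tested, optimal nontoxic dose listed; median survival time; %ILS = (treated − control)/control × 100; average of two or more experiments.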

P388 [2] = assay: Concentration required for 50% inhibition of incorporation of labeled uridine by P388 cells for the synthesis of RNA (in vitro); assay type: functional; details: Mus musculus, read-out: ED50 (the source's name)
P388 [3] = assay: Concentration required for 50% inhibition of incorporation of labeled thymidine by p388 cells for synthesis of DNA (in vitro); assay type: functional; details: Mus musculus, read-out: ED50 (the source's name)
P388 [4] = assay: Optimal dose for antitumor activity was measured in P388 cells of CDF1 male mice in vivo; assay type: functional, Mus musculus; method in brief: as §1
P388 [5] = assay: Median survival time of the P388 cells implanted CDF1 male mice in vivo; assay type: functional, Mus musculus; method in brief: as §1
Bos taurus = species: Bos taurus; assay: Thermal denaturation (deltaTm) of compound against calf thymus DNA was measured; assay type: ADME; details: cattle, in vitro
Method in brief: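 Calf thymus DNA (MW 100 000–500 000) in 0.01 M phosphate, 5 × 10^-3 M EDTA, pH 7.0; drug 7 × 10^-4 M, DNA nucleotide 7 × 10^-3 M; 259 nm absorbance read at 0.25–1.0 °C steps; Tm taken at 50% hyperchromicity; ΔTm = complex Tm minus DNA Tm.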

COc1cc(C(=O)N[C@@H]2C(=O)N[C@H](C(C)C)C(=O)N3CCC[C@H]3C(=O)N(C)CC(=O)N(C)[C@@H](C(C)C)C(=O)O[C@@H]2C)c2nc3c(C(=O)N[C@@H]4C(=O)N[C@H](C(C)C)C(=O)N5CCC[C@H]5C(=O)N(C)CC(=O)N(C)[C@@H](C(C)C)C(=O)O[C@@H]4C)c(N)c(=O)c(C)c-3oc2c1C
IC50 (CCRF-CEM): 0.16 µg/mL (≈ 0.124 µM)
ILS (P388 [1]): 81%
EC50 (P388 [2]): 69 nM
EC50 (P388 [3]): 628 nM
Optimal dose (P388 [4]): 0.6 mg/kg
MST (P388 [5]): 19 days

Cc1c2oc3c(C)c(O)c(N)c(C(=O)N[C@@H]4C(=O)N[C@H](C(C)C)C(=O)N5CCC[C@H]5C(=O)N(C)CC(=O)N(C)[C@@H](C(C)C)C(=O)O[C@@H]4C)c3nc-2c(C(=O)N[C@@H]2C(=O)N[C@H](C(C)C)C(=O)N3CCC[C@H]3C(=O)N(C)CC(=O)N(C)[C@@H](C(C)C)C(=O)O[C@@H]2C)c/c1=N/Cc1ccccc1
EC50 (P388 [2]): 1400 nM
EC50 (P388 [3]): 2700 nM

Cc1c2oc3c(C)c(OC(=O)C45CC6CC(CC(C6)C4)C5)cc(C(=O)N[C@@H]4C(=O)N[C@H](C(C)C)C(=O)N5CCC[C@H]5C(=O)N(C)CC(=O)N(C)[C@@H](C(C)C)C(=O)O[C@@H]4C)c3nc-2c(C(=O)N[C@@H]2C(=O)N[C@H](C(C)C)C(=O)N3CCC[C@H]3C(=O)N(C)CC(=O)N(C)[C@@H](C(C)C)C(=O)O[C@@H]2C)c(N)c1=O
IC50 (CCRF-CEM): 0.2 µg/mL (≈ 0.14 µM)
ILS (P388 [1]): 167%
EC50 (P388 [2]): 176 nM
EC50 (P388 [3]): 730 nM
Optimal dose (P388 [4]): 0.5 mg/kg
MST (P388 [5]): 28 days

Cc1c2oc3c(C)c(O)c(N)c(C(=O)N[C@@H]4C(=O)N[C@H](C(C)C)C(=O)N5CCC[C@H]5C(=O)N(C)CC(=O)N(C)[C@@H](C(C)C)C(=O)O[C@@H]4C)c3nc-2c(C(=O)N[C@@H]2C(=O)N[C@H](C(C)C)C(=O)N3CCC[C@H]3C(=O)N(C)CC(=O)N(C)[C@@H](C(C)C)C(=O)O[C@@H]2C)cc1=N
EC50 (P388 [2]): 82 nM
EC50 (P388 [3]): 1230 nM

Cc1c2oc3c(C)ccc(C(=O)N[C@@H]4C(=O)N[C@H](C(C)C)C(=O)N5CCC[C@H]5C(=O)N(C)CC(=O)N(C)[C@@H](C(C)C)C(=O)O[C@@H]4C)c3nc-2c(C(=O)N[C@@H]2C(=O)N[C@H](C(C)C)C(=O)N3CCC[C@H]3C(=O)N(C)CC(=O)N(C)[C@@H](C(C)C)C(=O)O[C@@H]2C)c(NCCCCCCCCCCN)c1=O
IC50 (CCRF-CEM): 0.28 µg/mL (≈ 0.198 µM)
ILS (P388 [1]): 64%
EC50 (P388 [2]): 700 nM
EC50 (P388 [3]): 2700 nM
Optimal dose (P388 [4]): 1.8 mg/kg
MST (P388 [5]): 18 days

Cc1c2oc3c(C)c(OCc4ccc([N+](=O)[O-])cc4)cc(C(=O)N[C@@H]4C(=O)N[C@H](C(C)C)C(=O)N5CCC[C@H]5C(=O)N(C)CC(=O)N(C)[C@@H](C(C)C)C(=O)O[C@@H]4C)c3nc-2c(C(=O)N[C@@H]2C(=O)N[C@H](C(C)C)C(=O)N3CCC[C@H]3C(=O)N(C)CC(=O)N(C)[C@@H](C(C)C)C(=O)O[C@@H]2C)c(N)c1=O
IC50 (CCRF-CEM): 0.5 µg/mL (≈ 0.355 µM)
ILS (P388 [1]): 33%
Optimal dose (P388 [4]): 0.6 mg/kg
MST (P388 [5]): 14 days

CCCCOc1cc(C(=O)N[C@@H]2C(=O)N[C@H](C(C)C)C(=O)N3CCC[C@H]3C(=O)N(C)CC(=O)N(C)[C@@H](C(C)C)C(=O)O[C@@H]2C)c2nc3c(C(=O)N[C@@H]4C(=O)N[C@H](C(C)C)C(=O)N5CCC[C@H]5C(=O)N(C)CC(=O)N(C)[C@@H](C(C)C)C(=O)O[C@@H]4C)c(N)c(=O)c(C)c-3oc2c1C
ILS (P388 [1]): 33%
EC50 (P388 [2]): 770 nM
EC50 (P388 [3]): 11300 nM
Optimal dose (P388 [4]): 0.75 mg/kg
MST (P388 [5]): 14 days

Cc1c2oc3c(C)c(O)c(N)c(C(=O)N[C@@H]4C(=O)N[C@H](C(C)C)C(=O)N5CCC[C@H]5C(=O)N(C)CC(=O)N(C)[C@@H](C(C)C)C(=O)O[C@@H]4C)c3nc-2c(C(=O)N[C@@H]2C(=O)N[C@H](C(C)C)C(=O)N3CCC[C@H]3C(=O)N(C)CC(=O)N(C)[C@@H](C(C)C)C(=O)O[C@@H]2C)c/c1=N/Cc1cccc(Oc2ccccc2)c1
EC50 (P388 [2]): 700 nM
EC50 (P388 [3]): 1500 nM

Cc1c2oc3c(C)c(OCc4ccc(Cl)c(Cl)c4)cc(C(=O)N[C@@H]4C(=O)N[C@H](C(C)C)C(=O)N5CCC[C@H]5C(=O)N(C)CC(=O)N(C)[C@@H](C(C)C)C(=O)O[C@@H]4C)c3nc-2c(C(=O)N[C@@H]2C(=O)N[C@H](C(C)C)C(=O)N3CCC[C@H]3C(=O)N(C)CC(=O)N(C)[C@@H](C(C)C)C(=O)O[C@@H]2C)c(N)c1=O
ILS (P388 [1]): 81%
Optimal dose (P388 [4]): 0.5 mg/kg
MST (P388 [5]): 19 days

Cc1c2oc3c(C)c(OCc4ccc(Cl)cc4)cc(C(=O)N[C@@H]4C(=O)N[C@H](C(C)C)C(=O)N5CCC[C@H]5C(=O)N(C)CC(=O)N(C)[C@@H](C(C)C)C(=O)O[C@@H]4C)c3nc-2c(C(=O)N[C@@H]2C(=O)N[C@H](C(C)C)C(=O)N3CCC[C@H]3C(=O)N(C)CC(=O)N(C)[C@@H](C(C)C)C(=O)O[C@@H]2C)c(N)c1=O [listing 1 of 2 here]
IC50 (CCRF-CEM): 0.5 µg/mL (≈ 0.358 µM)
ILS (P388 [1]): 52%
Optimal dose (P388 [4]): 0.45 mg/kg
MST (P388 [5]): 16 days

Cc1c2oc3c(C)c(O)c(N)c(C(=O)N[C@@H]4C(=O)N[C@H](C(C)C)C(=O)N5CCC[C@H]5C(=O)N(C)CC(=O)N(C)[C@@H](C(C)C)C(=O)O[C@@H]4C)c3nc-2c(C(=O)N[C@@H]2C(=O)N[C@H](C(C)C)C(=O)N3CCC[C@H]3C(=O)N(C)CC(=O)N(C)[C@@H](C(C)C)C(=O)O[C@@H]2C)c/c1=N/Cc1ccco1
EC50 (P388 [2]): 810 nM
EC50 (P388 [3]): 2450 nM

CCCCNc1c(C(=O)N[C@@H]2C(=O)N[C@H](C(C)C)C(=O)N3CCC[C@H]3C(=O)N(C)CC(=O)N(C)[C@@H](C(C)C)C(=O)O[C@@H]2C)c2nc3c(C(=O)N[C@@H]4C(=O)N[C@H](C(C)C)C(=O)N5CCC[C@H]5C(=O)N(C)CC(=O)N(C)[C@@H](C(C)C)C(=O)O[C@@H]4C)ccc(C)c3oc-2c(C)c1=O
IC50 (CCRF-CEM): 0.95 µg/mL (≈ 0.724 µM)
ILS (P388 [1]): 36%
Optimal dose (P388 [4]): 0.9 mg/kg
MST (P388 [5]): 15 days

Cc1c2oc3c(C)c(OC(=O)c4ccc5ccccc5c4)cc(C(=O)N[C@@H]4C(=O)N[C@H](C(C)C)C(=O)N5CCC[C@H]5C(=O)N(C)CC(=O)N(C)[C@@H](C(C)C)C(=O)O[C@@H]4C)c3nc-2c(C(=O)N[C@@H]2C(=O)N[C@H](C(C)C)C(=O)N3CCC[C@H]3C(=O)N(C)CC(=O)N(C)[C@@H](C(C)C)C(=O)O[C@@H]2C)c(N)c1=O
ILS (P388 [1]): 71%
Optimal dose (P388 [4]): 0.9 mg/kg
MST (P388 [5]): 18 days

Cc1c2oc3c(C)ccc(C(=O)N[C@@H]4C(=O)N[C@H](C(C)C)C(=O)N5CCC[C@H]5C(=O)N(C)CC(=O)N(C)[C@@H](C(C)C)C(=O)O[C@@H]4C)c3nc-2c(C(=O)N[C@@H]2C(=O)N[C@H](C(C)C)C(=O)N3CCC[C@H]3C(=O)N(C)CC(=O)N(C)[C@@H](C(C)C)C(=O)O[C@@H]2C)c(NCCCCCCCCN)c1=O
IC50 (CCRF-CEM): 0.31 µg/mL (≈ 0.224 µM)
ILS (P388 [1]): 27%
Optimal dose (P388 [4]): 1.8 mg/kg
MST (P388 [5]): 14 days

Cc1c2oc3c(C)c(OC(=O)c4ccccc4)cc(C(=O)N[C@@H]4C(=O)N[C@H](C(C)C)C(=O)N5CCC[C@H]5C(=O)N(C)CC(=O)N(C)[C@@H](C(C)C)C(=O)O[C@@H]4C)c3nc-2c(C(=O)N[C@@H]2C(=O)N[C@H](C(C)C)C(=O)N3CCC[C@H]3C(=O)N(C)CC(=O)N(C)[C@@H](C(C)C)C(=O)O[C@@H]2C)c(N)c1=O
IC50 (CCRF-CEM): 2.5 µg/mL (≈ 1.82 µM)
ILS (P388 [1]): 91%
Optimal dose (P388 [4]): 0.75 mg/kg
MST (P388 [5]): 20 days

Cc1c2oc3c(C)c(O)c(N)c(C(=O)N[C@@H]4C(=O)N[C@H](C(C)C)C(=O)N5CCC[C@H]5C(=O)N(C)CC(=O)N(C)[C@@H](C(C)C)C(=O)O[C@@H]4C)c3nc-2c(C(=O)N[C@@H]2C(=O)N[C@H](C(C)C)C(=O)N3CCC[C@H]3C(=O)N(C)CC(=O)N(C)[C@@H](C(C)C)C(=O)O[C@@H]2C)c/c1=N/Cc1ccc[nH]1
EC50 (P388 [2]): 184 nM
EC50 (P388 [3]): 370 nM

Cc1c2oc3c(C)c(OCc4ccc(Cl)cc4)cc(C(=O)N[C@@H]4C(=O)N[C@H](C(C)C)C(=O)N5CCC[C@H]5C(=O)N(C)CC(=O)N(C)[C@@H](C(C)C)C(=O)O[C@@H]4C)c3nc-2c(C(=O)N[C@@H]2C(=O)N[C@H](C(C)C)C(=O)N3CCC[C@H]3C(=O)N(C)CC(=O)N(C)[C@@H](C(C)C)C(=O)O[C@@H]2C)c(N)c1=O [listing 2 of 2 here]
Delta Tm (Bos taurus): 0

CCCCCCCOc1cc(C(=O)N[C@@H]2C(=O)N[C@H](C(C)C)C(=O)N3CCC[C@H]3C(=O)N(C)CC(=O)N(C)[C@@H](C(C)C)C(=O)O[C@@H]2C)c2nc3c(C(=O)N[C@@H]4C(=O)N[C@H](C(C)C)C(=O)N5CCC[C@H]5C(=O)N(C)CC(=O)N(C)[C@@H](C(C)C)C(=O)O[C@@H]4C)c(N)c(=O)c(C)c-3oc2c1C
Delta Tm (Bos taurus): 0
